Measurements: ChEMBL document CHEMBL3745600, “2-Amino-thiophene derivatives present antileishmanial activity mediated by apoptosis and immunomodulation in vitro” (Eur J Med Chem, 2015)
The source made the active and inactive calls. No cut-off for these calls is given here.

Experiments:
[1] = Cytotoxicity against Swiss mouse peritoneal macrophages after 24 hrs by MTT assay; assay type: cell-based, Peritoneal macrophage cell
Outline: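 Macrophages were collected from Swiss mice 5 days after thioglycollate (3%) elicitation. About 1 x 10^6 cells per well were incubated in RPMI 1640 with 10% heat-inactivated FBS and compound for 24 h at 37°C, 5% CO₂. MTT was added for 4 h, followed by 10% SDS, and absorbance was read at 540 nm. CC50 was obtained by probit regression.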

[2] = Toxicity in human RBC assessed as induction of hemolytic activity after 1 hr by spectrometer analysis; assay type: cell-based, Erythrocyte; details: red blood cells (RBC)
Outline: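 A 5% suspension of human erythrocytes in PBS was mixed 4:1 with serial compound dilutions and incubated 1 h at 37°C. The reaction was stopped with PBS (pH 7.2) and spun 10 min at 1000 x g, and supernatant absorbance was read at 540 nm. Haemolysis was expressed relative to a drug-free blank and to water-induced total lysis. HC50 was obtained by probit regression.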

[3] = Selectivity index, ratio of CC50 for Swiss mouse peritoneal macrophages to IC50 for promastigotes of Leishmania amazonensis IFLA/BR/67/PH8; assay type: functional
Outline: (§1)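 Promastigote values came from haemocytometer counts after 72 h at 25°C. Axenic amastigote values came from MTT readings after 24 h at 32°C, using amastigotes differentiated at pH 4.6. All 50% values were obtained by probit regression.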

[4] = Selectivity index, ratio of HC50 for human RBC to IC50 for promastigotes of Leishmania amazonensis IFLA/BR/67/PH8; outline: as §1
[5] = Selectivity index, ratio of CC50 for Swiss mouse peritoneal macrophages to EC50 for axenic amastigotes of Leishmania amazonensis IFLA/BR/67/PH8; outline: as §1
[6] = Selectivity index, ratio of HC50 for human RBC to IC50 for axenic amastigotes of Leishmania amazonensis IFLA/BR/67/PH8; outline: as §1
Leishmania amazonensis [7] = assay: Antileishmanial activity against promastigotes of Leishmania amazonensis IFLA/BR/67/PH8 assessed as induction of early apoptosis using Annexin-V staining at IC50 after 4 hrs by flow cytometry (reference value: 8.3%); assay type: functional
Leishmania amazonensis [8] = assay: Antileishmanial activity against promastigotes of Leishmania amazonensis IFLA/BR/67/PH8 assessed as induction of early apoptosis using Annexin-V staining at 2 times IC50 after 4 hrs by flow cytometry (reference value: 8.3%); assay type: functional
Leishmania amazonensis [9] = assay: Antileishmanial activity against promastigotes of Leishmania amazonensis IFLA/BR/67/PH8 assessed as induction of early apoptosis using Annexin-V staining at 4 times IC50 after 4 hrs by flow cytometry (reference value: 8.3%); assay type: functional
Leishmania amazonensis [10] = assay: Antileishmanial activity against promastigotes of Leishmania amazonensis IFLA/BR/67/PH8 assessed as induction of late apoptosis using Annexin-V/PI staining at IC50 after 4 hrs by flow cytometry (reference value: 12.05%); assay type: functional
Leishmania amazonensis [11] = assay: Antileishmanial activity against promastigotes of Leishmania amazonensis IFLA/BR/67/PH8 assessed as induction of late apoptosis using Annexin-V/PI staining at 2 times IC50 after 4 hrs by flow cytometry (reference value: 12.05%); assay type: functional
Leishmania amazonensis [12] = assay: Antileishmanial activity against promastigotes of Leishmania amazonensis IFLA/BR/67/PH8 assessed as induction of late apoptosis using Annexin-V/PI staining at 4 times IC50 after 4 hrs by flow cytometry (reference value: 12.05%); assay type: functional
Leishmania amazonensis [13] = assay: Antileishmanial activity against promastigotes of Leishmania amazonensis IFLA/BR/67/PH8 assessed as induction of necrosis using Annexin-V-FITC/PI staining at 4 times IC50 after 4 hrs by flow cytometry (reference value: 2.6%); assay type: functional
Leishmania amazonensis [14] = assay: Antileishmanial activity against promastigotes of Leishmania amazonensis IFLA/BR/67/PH8 assessed as induction of DNA fragmentation at 1 to 4 times IC50 after 24 hrs by agarose gel electrophoresis; assay type: functional, organism-based
Outline: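 Genomic DNA was extracted with phenol/chloroform and run on agarose with GelRed (1:500) for 1 h at […]. Fragmentation was viewed under UV as a qualitative read-out.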

Leishmania amazonensis [15] = assay: Antileishmanial activity against axenic amastigotes of Leishmania amazonensis IFLA/BR/67/PH8 infected in Swiss mouse peritoneal macrophages assessed as reduction of survival rate after 24 hrs by light microscopy analysis; assay type: functional, organism-based
Outline: (§2)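 Peritoneal macrophages were plated on glass coverslips at 1 x 10^6 cells/mL in supplemented RPMI 1640 and allowed to adhere for 2 h at 34°C, 5% CO₂. They were infected for 3 h with stationary-phase promastigotes at 10 parasites per macrophage, washed with PBS, then exposed to compound for 24 or 72 h. Coverslips were fixed and Panoptic-stained, and 300 macrophages per coverslip were counted by light microscopy. EC50 was derived by probit regression.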

Leishmania amazonensis [16] = assay: Antileishmanial activity against axenic amastigotes of Leishmania amazonensis IFLA/BR/67/PH8 infected in Swiss mouse peritoneal macrophages assessed as reduction of survival rate after 72 hrs by light microscopy analysis; assay type: functional, organism-based; outline: as §2
[17] = tested on: Peritoneal macrophage cell; assay: Immunomodulatory activity in Swiss mouse peritoneal macrophages infected with promastigotes form of Leishmania amazonensis IFLA/BR/67/PH8 assessed as increase of TNFalpha production at 6.25 to 25 uM after 72 hrs by sandwich ELISA; assay type: functional, cell-based
Outline: (§3)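 Supernatants came from infected macrophages treated for 72 h at 37°C, 5% CO₂. TNF-α, IL-12 and IL-10 were measured by sandwich ELISA at 450 nm against murine recombinant cytokine standards. NO was estimated as nitrite by the Griess reaction at 540 nm against a sodium nitrite standard. LPS (10 mg/L) served as positive control. Three experiments were run in triplicate.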

[18] = tested on: Peritoneal macrophage cell; assay: Immunomodulatory activity in Swiss mouse peritoneal macrophages infected with promastigotes form of Leishmania amazonensis IFLA/BR/67/PH8 assessed as increase of IL-12 production at 6.25 to 25 uM after 72 hrs by sandwich ELISA; assay type: functional, cell-based; outline: as §3
[19] = tested on: Peritoneal macrophage cell; assay: Immunomodulatory activity in Swiss mouse peritoneal macrophages infected with promastigotes form of Leishmania amazonensis IFLA/BR/67/PH8 assessed as increase of IL-10 production at 6.25 to 25 uM after 72 hrs by sandwich ELISA; assay type: functional, cell-based; outline: as §3
Leishmania amazonensis [20] = assay: Antileishmanial activity against promastigotes of Leishmania amazonensis IFLA/BR/67/PH8 assessed as induction of necrosis using Annexin-V-FITC/PI staining at IC50 after 4 hrs by flow cytometry (reference value: 2.6%); assay type: functional
Leishmania amazonensis [21] = assay: Antileishmanial activity against promastigotes of Leishmania amazonensis IFLA/BR/67/PH8 assessed as induction of necrosis using Annexin-V-FITC/PI staining at 2 times IC50 after 4 hrs by flow cytometry (reference value: 2.6%); assay type: functional
Leishmania amazonensis [22] = assay: Antileishmanial activity against promastigotes of Leishmania amazonensis IFLA/BR/67/PH8 assessed as viable cells using Annexin-V staining at IC50 after 4 hrs by flow cytometry (reference value: 77%); assay type: functional
Leishmania amazonensis [23] = assay: Antileishmanial activity against promastigotes of Leishmania amazonensis IFLA/BR/67/PH8 assessed as viable cells using Annexin-V staining at 4 times IC50 after 4 hrs by flow cytometry (reference value: 77%); assay type: functional
[24] = Ratio of compound CC50 to meglumine antimoniate CC50 for Swiss mouse peritoneal macrophages; assay type: ADME, cell-based, Peritoneal macrophage cell
[25] = Ratio of compound HC50 to meglumine antimoniate HC50 for human RBC; assay type: ADME, cell-based; details: erythrocyte
Leishmania amazonensis [26] = assay: Antileishmanial activity against axenic amastigotes of Leishmania amazonensis IFLA/BR/67/PH8 after 24 hrs by MTT assay; details: IFLA/BR/67/PH8, 24 h
Leishmania amazonensis [27] = assay: Antileishmanial activity against promastigotes of Leishmania amazonensis IFLA/BR/67/PH8 after 72 hrs by Neubauer haemocytometer counting; details: IFLA/BR/67/PH8, 72 h
[28] = tested on: Peritoneal macrophage cell; assay: Immunomodulatory activity in Swiss mouse peritoneal macrophages infected with promastigotes form of Leishmania amazonensis IFLA/BR/67/PH8 assessed as increase of nitric oxide production at 6.25 to 25 uM after 72 hrs by Griess assay; assay type: functional, cell-based; outline: as §3
Leishmania amazonensis [29] = assay: Antileishmanial activity against promastigotes of Leishmania amazonensis IFLA/BR/67/PH8 assessed as viable cells using Annexin-V staining at 2 times IC50 after 4 hrs by flow cytometry (reference value: 77%); assay type: functional
Leishmania amazonensis [30] = assay: Antileishmanial activity against axenic amastigotes of Leishmania amazonensis IFLA/BR/67/PH8 infected in Swiss mouse peritoneal macrophages assessed as reduction of survival rate at 300 mg/L after 72 hrs by light microscopy analysis; assay type: functional, organism-based; outline: as §2
Leishmania amazonensis [31] = assay: Antileishmanial activity against axenic amastigotes of Leishmania amazonensis IFLA/BR/67/PH8 infected in Swiss mouse peritoneal macrophages assessed as reduction of survival rate at 50 to 300 mg/L after 24 hrs by light microscopy analysis; assay type: functional, organism-based; outline: as §2

Molecule | CC50 at 24 h [1] | HC50 at 1 h [2] | Ratio CC50/IC50 [3] | Selectivity Index [4] | Ratio CC50/EC50 [5] | Selectivity Index [6] | Activity (Leishmania amazonensis [7]) | Activity (Leishmania amazonensis [8]) | Activity (Leishmania amazonensis [9]) | Activity (Leishmania amazonensis [10]) | Activity (Leishmania amazonensis [11]) | Activity (Leishmania amazonensis [12]) | Activity (Leishmania amazonensis [13]) | Activity (Leishmania amazonensis [14]) | Activity (Leishmania amazonensis [15]) | Activity (Leishmania amazonensis [16]) | Activity [17] | Activity [18] | Activity [19] | Activity (Leishmania amazonensis [20]) | further results
N#Cc1c(/N=C/c2cc3cc(Br)ccc3[nH]2)sc2c1CCCC2 | 113 µM | > 800 µM | 33.6 | > 237 | 6.12 | > 43.2 | 7.1% | 5.2% | 5.03% | 12.5% | 28.5% | 27.2% | 51.9% | Active | Dose-dependent effect | Dose-dependent effect | Active | Active | inactive | 3.5% | Activity (Leishmania amazonensis [21]): 21.7%; Activity (Leishmania amazonensis [22]): 76.7%; Activity (Leishmania amazonensis [23]): 15.8%; selectivity ratio [24]: 840; Ratio [25]: > 14800; EC50 (Leishmania amazonensis [26]): 18.5 µM; IC50 (Leishmania amazonensis [27]): 3.37 µM
N#Cc1c(/N=C/c2cc3ccccc3[nH]2)sc2c1CCCCC2 | 49.1 µM | 721 µM | 6.65 | 97.9 | 3.1 | 45.5 | 4.07% | 3.5% | 4.06% | 11.6% | 15.6% | 25.2% | 54.9% | Active | Dose-dependent effect | Dose-dependent effect | inactive | inactive | inactive | 12.1% | Activity [28]: inactive; Activity (Leishmania amazonensis [21]): 31.6%; Activity (Leishmania amazonensis [22]): 72.2%; Activity (Leishmania amazonensis [29]): 19%; Activity (Leishmania amazonensis [23]): 15.7%; EC50 (Leishmania amazonensis [26]): 15.8 µM; IC50 (Leishmania amazonensis [27]): 7.37 µM
Meglumine antimoniate | – | – | 0.04 | 0.016 | 1.01 | 0.42 | – | – | – | – | – | – | – | – | – | – | – | – | – | – | Activity (Leishmania amazonensis [30]): Active; Activity (Leishmania amazonensis [31]): inactive
